For experiment [1], the system named is HEp-2. As to the kind of experiment: Antiproliferative effect against Hep2 cell lines at a concentration of 1 uM. Format: functional, Homo sapiens.
Experiment [2] has as its system HeLa. As to the kind of experiment: Antiproliferative effect against HeLa cell lines at a concentration of 1 uM. Format: functional, Homo sapiens.
Experiment [3] concerns Mus musculus. The experiment is described as follows: In vivo antileukemic activity against P-388 cells in mice and the treated /control value was determined at schedule Q01Dx01 at a dose of 1 mg/kg. Format: functional. The method, boiled down: (§1)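 Mice bearing P-388 leukaemia received the hydrochloride salts as a single dose on day 3 after inoculation (Q01D×01). Activity is expressed as treated/control (T/C).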

Experiment [4] deals with Mus musculus. The experiment is described as follows: In vivo antileukemic activity against P-388 cells in mice and the treated /control value was determined at schedule Q01Dx01 at a dose of 4 mg/kg. Format: functional. In short, it runs like this: as §1
The subject of experiment [5] is Mus musculus. The experiment is described as follows: In vivo antileukemic activity against P-388 cells in mice and the treated /control value was determined at schedule Q01Dx01 at a dose of 2 mg/kg. The format is functional. In short, it runs like this: as §1
Experiment [6] concerns Mus musculus. The experiment is described as follows: In vivo antileukemic activity against P-388 cells in mice and the treated /control value was determined at schedule Q01Dx01 at a dose of 128 mg/kg. The format is functional. In short, it runs like this: as §1
The test system of experiment [7] is Mus musculus. The experiment is described as follows: In vivo antileukemic activity against P-388 cells in mice and the treated /control value was determined at schedule Q01Dx01 at a dose of 64 mg/kg. The format is functional. The method, boiled down:
as §1

In experiment [8] the test system is Nucleic Acid. As to the kind of experiment: Compound was evaluated for DNA binding affinity. The format is nucleic-acid assay. The note with it: Bos taurus. The method, boiled down:
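Drug solution (5 × 10^-5 M, 3 mL; three samples) was titrated with sequential aliquots of 2.5 × 10^-3 M DNA. Absorbance was read at the unbound-drug λmax after equilibration, against a buffer blank. Free and bound drug were derived from the fractional decrease in extinction. Affinity K and site number n were taken from a Scatchard plot.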

Experiment [9] deals with Mus musculus. The experiment is described as follows: In vivo antileukemic activity against P-388 cells in mice and the treated /control value was determined at schedule Q01Dx01 at a dose of 32 mg/kg. The format is functional. The method, boiled down:
as §1

The subject of experiment [10] is Mus musculus. As to the kind of experiment: In vivo antileukemic activity against P-388 cells in mice and the treated /control value was determined at schedule Q01Dx01 at a dose of 8 mg/kg. The format is functional. The method, boiled down: as §1
Experiment [11] concerns Mus musculus. The experiment is described as follows: In vivo antileukemic activity against P-388 cells in mice and the treated /control value was determined at schedule Q01Dx01 at a dose of 16 mg/kg. Format: functional. In short, it runs like this:
as §1

In experiment [12] the test system is Nucleic Acid. The experiment is described as follows: Concentration to give comigration of ccc PM-2 DNA with nicked PM-2 DNA under electrophoresis was evaluated. Format: nucleic-acid assay. The note with it: unidentified phage. In short, it runs like this:
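Agarose tube gels (1%, pH 7.4 Tris-Cl/EDTA/NaCl/acetate buffer) contained drug at final 0.00–1.00 µg/mL. PM-2 ccc-DNA was loaded with drug at a 5:1 DNA phosphate:drug ratio and run at 45 V, 20–25 °C, for 3–4 h. Gels were stained with ethidium. The critical concentration is where ccc-DNA comigrates with nicked PM-2 DNA.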

Experiment [13] has as its system HEp-2. As to the kind of experiment: Antiproliferative effect against Hep2 cell lines at a concentration of 10.0 uM. Format: functional, Homo sapiens.
Experiment [14] deals with HeLa. As to the kind of experiment: Antiproliferative effect against HeLa cell lines at a concentration of 10.0 uM. Format: functional, Homo sapiens.
Experiment [15] has as its system Mus musculus. The experiment is described as follows: In vivo antileukemic activity against P-388 cells in mice and the treated /control value was determined at schedule Q04Dx03 at a dose of 8 mg/kg.
The subject of experiment [16] is Mus musculus. As to the kind of experiment: In vivo antileukemic activity against P-388 cells in mice and the treated /control value was determined at schedule Q04Dx03 at a dose of 4 mg/kg.
The test system of experiment [17] is Mus musculus. As to the kind of experiment: In vivo antileukemic activity against P-388 cells in mice and the treated /control value was determined at schedule Q04Dx03 at a dose of 16 mg/kg.

Take `COc1cccc2c1C(=O)c1c(O)c3c(c(O)c1C2=O)C[C@@](O)(C(=O)CO)C[C@@H]3O[C@H]1C[C@H](N)[C@H](O)[C@H](C)O1` [DOXORUBICIN]: the “No. of untreated cells” value with HEp-2 [1] was found to be 56%; in the experiment on HeLa [2] it was 52%.
Consider `CCN(CC)CCNc1ccc(NCCN(CC)CC)c2c1C(=O)c1ccccc1C2=O`, for which the T/C with Mus musculus [3] is 117; with Mus musculus [4], 100; in the experiment on Mus musculus [5], 95; in the experiment with Mus musculus [6], 111; in the experiment with Mus musculus [7], 97; with Mus musculus [9], 103. In addition, the T/C in the experiment with Mus musculus [10] turned out to be 107; in the experiment on Mus musculus [11] it was 112. Besides, the “No. of untreated cells” value amounted to 88% with HEp-2 [1] and 98% in the experiment on HeLa [2]. For the same compound, in the experiment with Nucleic Acid [8], the Affinity constant worked out at 3.17e+06 M⁻¹. Moreover, the Critical concentration in the experiment on Nucleic Acid [12] was determined as 0.16 µg/mL.
Turning to `CCN(CC)CCNc1cccc2c1C(=O)c1ccccc1C2=O`, the T/C was determined as 105 with Mus musculus [3]; 100 with Mus musculus [4]; 98 in the experiment with Mus musculus [5]; 100 in the experiment with Mus musculus [10]; 95 with Mus musculus [11]. The same compound returned an Affinity constant in the experiment on Nucleic Acid [8] of 1.48e+06 M⁻¹. Besides, the “No. of untreated cells” value in the experiment on HEp-2 [13] worked out at 92%; in the experiment on HeLa [14], 96%. In the experiment with Nucleic Acid [12], the Critical concentration worked out at 0.8 µg/mL.
On to `CCN(CC)CCNc1cccc2c1C(=O)c1cccc(NCCN(CC)CC)c1C2=O`, for which the T/C worked out at 102 in the experiment on Mus musculus [3]; 107 in the experiment with Mus musculus [4]; 98 in the experiment on Mus musculus [5]; 92 with Mus musculus [6]; 105 in the experiment on Mus musculus [7]; 100 in the experiment with Mus musculus [9]. Also, the T/C was 98 in the experiment on Mus musculus [10] and 105 with Mus musculus [11]. Further, the results for the “No. of untreated cells” value in the experiment on HEp-2 [1] and in the experiment on HeLa [2] were 64% and 75%, respectively. The same compound gave an Affinity constant with Nucleic Acid [8] of 3.97e+06 M⁻¹. Further, in the experiment with Nucleic Acid [12], the Critical concentration is 0.16 µg/mL.
`CCN(CC)CCNc1cccc2c1C(=O)c1c(NCCN(CC)CC)cccc1C2=O`: the T/C with Mus musculus [15] is listed as 98; in the experiment with Mus musculus [4] it was 105; in the experiment with Mus musculus [5], 104; in the experiment with Mus musculus [16], 91; with Mus musculus [10], 107; in the experiment with Mus musculus [17], 102. The same compound registered an Affinity constant in the experiment on Nucleic Acid [8] of 1.71e+06 M⁻¹. For the same compound, the figures for the “No. of untreated cells” value in the experiment with HEp-2 [13] and with HeLa [14] were 84% and 64%, respectively. Also, the Critical concentration with Nucleic Acid [12] was found to be 0.4 µg/mL.

Source of the values: ChEMBL document CHEMBL1122896, “Comparative computer graphics and solution studies of the DNA interaction of substituted anthraquinones based on doxorubicin and mitoxantrone” (1985).
